Source: paper PMC3705926 (Journal of ethnopharmacology, 2010)

How the values were obtained:
5-HT7 [1] = target: T1, 5-HT7 (Homo sapiens, UniProt P34969); experiment: Serotonin 5-HT7 receptor radioligand binding; settings: read-out: IC50, binding to serotonin receptor 5-HT7
[2] = test system: 2ERE-luciferase reporter (ER) in MCF-7 cells; experiment: 2ERE-luciferase reporter gene assay in transiently transfected MCF-7 cells; type: cell-based, human; settings: 1 μg/ml, 16 h
5-HT7 [3] = target: T1, 5-HT7; experiment: GTP shift experiment, [3H]LSD binding with or without 100 μM GTP
5-HT1A = target: T2, 5-HT1A (Homo sapiens, UniProt P08908); experiment: Serotonin 5-HT1A receptor radioligand binding; settings: read-out: IC50, binding to serotonin receptor 5-HT1A
T2 sequence (P08908 1-422): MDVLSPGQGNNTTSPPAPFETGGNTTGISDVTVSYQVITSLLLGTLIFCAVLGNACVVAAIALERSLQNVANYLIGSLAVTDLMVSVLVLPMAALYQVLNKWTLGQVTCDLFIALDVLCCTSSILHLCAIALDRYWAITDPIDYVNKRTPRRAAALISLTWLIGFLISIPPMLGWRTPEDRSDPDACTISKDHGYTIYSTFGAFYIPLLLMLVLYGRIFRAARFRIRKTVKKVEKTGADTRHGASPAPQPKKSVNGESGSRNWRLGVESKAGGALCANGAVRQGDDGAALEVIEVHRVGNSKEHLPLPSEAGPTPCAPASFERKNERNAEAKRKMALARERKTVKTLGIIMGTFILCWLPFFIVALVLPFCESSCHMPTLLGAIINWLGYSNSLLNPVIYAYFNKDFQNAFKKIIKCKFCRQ
Method in brief: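 Competition binding used Cos M6 cell membrane homogenate with [3H]5-CT (1.0 nM final) in 100 mM Tris-HCl, 1 mM EDTA, 1% ascorbic acid, pH 7.7, at 37°C for 30 min. Binding was stopped by rapid filtration and four ice-cold buffer washes, then counted by scintillation. IC50 came from non-linear curve fitting of at least triplicate determinations.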

[4] = [3H]-LSD displacement, absence of GTP, two-site fit

T1 sequence (P34969 whole entry): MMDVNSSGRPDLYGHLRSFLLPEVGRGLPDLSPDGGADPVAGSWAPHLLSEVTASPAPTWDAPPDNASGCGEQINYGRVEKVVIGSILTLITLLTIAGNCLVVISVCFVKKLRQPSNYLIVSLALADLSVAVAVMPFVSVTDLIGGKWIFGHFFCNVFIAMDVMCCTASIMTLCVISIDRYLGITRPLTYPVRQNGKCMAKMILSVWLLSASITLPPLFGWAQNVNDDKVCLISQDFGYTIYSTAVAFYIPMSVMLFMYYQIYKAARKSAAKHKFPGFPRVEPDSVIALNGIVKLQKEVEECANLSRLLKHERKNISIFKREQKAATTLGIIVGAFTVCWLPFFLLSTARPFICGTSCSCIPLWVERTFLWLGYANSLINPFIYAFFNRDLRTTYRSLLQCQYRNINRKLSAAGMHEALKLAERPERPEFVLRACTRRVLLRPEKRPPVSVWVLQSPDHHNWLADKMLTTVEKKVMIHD

5, 6-Z-fadyenolide [Compound 2]
IC50 (5-HT7 [1]): 23.2 µM | fold increase in luciferase activity [2]: 9.8 fold

9, 10-methylenedioxy-5, 6-Z-fadyenolide [Compound 1]
IC50 (5-HT7 [1]): 8.3 µM | IC50, high-affinity state (5-HT7 [3]; [4]): 14.0 ng/mL | IC50, low affinity state (5-HT7 [3]; [4]): 37.7 µg/mL | Ki, high-affinity state (5-HT7 [3]; [4]): 8.48 ng/mL | Ki, low affinity state (5-HT7 [3]; [4]): 26.7 ng/mL | agonist/antagonist character at the 5-HT7 receptor (5-HT7 [3]; from GTP shift of the binding curve): partial agonist | IC50 after addition of GTP (monophasic, low-affinity state) (5-HT7 [3]; with 100 μM GTP): 11.5 µg/mL | Ki after addition of GTP (5-HT7 [3]; with 100 μM GTP): 6.88 mg/mL | IC50 (5-HT1A): 16.1 µM | fold increase in luciferase activity [2]: not active

piperolide [Compound 3]
IC50 (5-HT7 [1]): 34.7 µM | fold increase in luciferase activity [2]: 8.4 fold
